Variants at the floor of the assay were thinned out.
B1: tRNA (parent)
chain: GUUCCGUUGGCGUAAUGGUAACGCGUCUCCCUCCUAAGGAGAAGACUGCGGGUUCGAGUCCCGUACGGAACG

Variants of: B1
Test: yeast fitness relative to wild type (ratio to wild type); higher = fitter; tRNA-Arg(CCU), competitive growth, 37 C, YPD
In short: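 Gene amplicons from the start population and from each of six end populations were read by 100-nucleotide paired-end sequencing. Those end populations came from pooled Saccharomyces cerevisiae strains carrying tRNA-Arg(CCU) gene variants at the native locus, competed in YPD at 37°C for 24 hours. Fitness relative to wild type was worked out from changes in genotype frequencies. Genotypes needed ≥ 100 starting reads, and estimates < 0.5 were set to 0.5.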
G9A A45G showed a yeast fitness of 1.01. With G9A A45U C62A the yeast fitness was ≤ 0.5. For G9A C11G U13C C27A C29U, the yeast fitness was ≤ 0.5. In the case of G9A C11A A69C, the yeast fitness is reported as 0.567. In the case of G9A C29G A45U C46G G48A G56C, the yeast fitness is reported as ≤ 0.5. Variant G9A G18C has a yeast fitness of 0.643. With G9A G18A C27U A42U the yeast fitness was 0.652. For G9A G12U A14U C34A A65C, the yeast fitness was ≤ 0.5. G9A G50A showed a yeast fitness of 1. For G9A C24G A40C G68A, the yeast fitness was ≤ 0.5. In the case of G9A G67C, the yeast fitness is reported as 0.932. G9A G67A showed a yeast fitness of 0.883. For G9A C34U G44C A45C C66G, the yeast fitness was ≤ 0.5. With G9A C34U G44C A45C C66A the yeast fitness was 0.578. With G9A G10C C60U U64G the yeast fitness was ≤ 0.5. With G9A C33A C46A G56C the yeast fitness was ≤ 0.5. In the case of G9A C33G C49A A69U, the yeast fitness is reported as ≤ 0.5. In the case of G9A C11G U13G G23C C34U C49U U59C C66U, the yeast fitness is reported as ≤ 0.5. For G9A C60U U64G, the yeast fitness was 0.696. G9A A43G showed a yeast fitness of 0.987. In the case of G9A A45C U53A G63C, the yeast fitness is reported as ≤ 0.5. With G9A C30U C34G A40C C49G G68C the yeast fitness was ≤ 0.5. For G9A C30G U32C G41A A57U, the yeast fitness was ≤ 0.5. For G9A G44C G58A, the yeast fitness was 0.766. G9A A43U C49U showed a yeast fitness of 0.744. With G9A G17C C49G the yeast fitness was ≤ 0.5. For G9A C22A U26A G52C G67A, the yeast fitness was ≤ 0.5. With G9A G12A C29G A65U the yeast fitness was ≤ 0.5. G9A C46G C49U A69C gave a yeast fitness of 0.709. For G9A C29G A57G, the yeast fitness was ≤ 0.5. In the case of G9A G25C C60G, the yeast fitness is reported as ≤ 0.5. With G9A G63A the yeast fitness was 1.06. With G9A C11G C22U A40G the yeast fitness was ≤ 0.5. In the case of G9A G39C C66U, the yeast fitness is reported as 0.606. For G9A A43C A57U C66U, the yeast fitness was 0.516. With G9A A57U A65C A69C the yeast fitness was ≤ 0.5. Variant G9A C46U G67C has a yeast fitness of 0.633. Variant G9A G39A G63C has a yeast fitness of 0.556. For G9A C24A C66A, the yeast fitness was ≤ 0.5. In the case of G9A G12A C22G A43G C46G C66U, the yeast fitness is reported as ≤ 0.5. With G9A A43C C62G the yeast fitness was ≤ 0.5. For G9A C29G C66U, the yeast fitness was ≤ 0.5. In the case of G9A C24U G38A G48C, the yeast fitness is reported as ≤ 0.5. With G9A C30U C33A A36U A43U the yeast fitness was ≤ 0.5. With G9A C24G G41C C66G the yeast fitness was ≤ 0.5. In the case of G9A U13A U19C C30U C61A, the yeast fitness is reported as ≤ 0.5. With G9A C29U U32A A43U C61G A65C C66G the yeast fitness was ≤ 0.5. With G9A C27G C33G C55G A57C the yeast fitness was ≤ 0.5. G9A C29U C55U gave a yeast fitness of 0.535. For G9A C24G C34G A43C, the yeast fitness was ≤ 0.5. With G9A C29G C30G C46G the yeast fitness was ≤ 0.5. G9A G48A showed a yeast fitness of 0.955. Work on G9A G48C yielded a yeast fitness of 0.985. With G9A C27G C34A C46G C55A G63A the yeast fitness was ≤ 0.5. With G9A G12C C31A C33G A45G G67U the yeast fitness was ≤ 0.5. Variant G9A G38A A65U has a yeast fitness of 0.565. With G9A C11U A36C the yeast fitness was ≤ 0.5. For G9A C31A G41C A69C, the yeast fitness was ≤ 0.5. With G9A C11G U13G G23C G25A C34U U59C C66U the yeast fitness was ≤ 0.5. With G9A A45C U64C A65C the yeast fitness was 0.648. In the case of G9A G23A C29U A43G G68U, the yeast fitness is reported as ≤ 0.5. In the case of G9A C11A A57G, the yeast fitness is reported as ≤ 0.5. Variant G9A U13C has a yeast fitness of 0.893. G9A C60G A70U showed a yeast fitness of 0.584. For G9A G52C, the yeast fitness was 0.641. G9A C11G U19C G56A C60G showed a yeast fitness of 0.566. In the case of G9A C11G U13C C27A C29U C62A, the yeast fitness is reported as ≤ 0.5. Variant G9A G12C C31A C33G A45G has a yeast fitness of 0.611. In the case of G9A A57G G67A, the yeast fitness is reported as 0.558. Variant G9A C49U has a yeast fitness of 0.845. Work on G9A C31U A40C yielded a yeast fitness of 1.04. With G9A C11G U32C A69C the yeast fitness was ≤ 0.5. In the case of G9A C30A A42C G68A, the yeast fitness is reported as ≤ 0.5. In the case of G9A G39C A43C A57C, the yeast fitness is reported as ≤ 0.5. With G9A C24U U32G A65C C66G the yeast fitness was ≤ 0.5. In the case of G9A C27G C34A C46G, the yeast fitness is reported as ≤ 0.5. For G9A U13A U32A, the yeast fitness was 0.839. With G9A C11U A14G C29A the yeast fitness was ≤ 0.5. With G9A G12U A14U U32G U53A the yeast fitness was ≤ 0.5. In the case of G9A C24G U28C A57C, the yeast fitness is reported as ≤ 0.5. For G9A C27A C49U C60U C62A A65G, the yeast fitness was ≤ 0.5. In the case of G9A G10C U19A, the yeast fitness is reported as ≤ 0.5. Work on G9A G58C yielded a yeast fitness of 0.895. Work on G9A C49U A69C yielded a yeast fitness of 0.85. Work on G9A G23A yielded a yeast fitness of 0.825. For G9A C46G C61A, the yeast fitness was ≤ 0.5. G9A G39A gave a yeast fitness of 0.999. For G9A C30A A57C A70U, the yeast fitness was ≤ 0.5. G9A G23A A36G showed a yeast fitness of 0.652. Work on G9A G10A C11U yielded a yeast fitness of 0.668. G9A C29U C46U showed a yeast fitness of 0.626. With G9A C60G G67A the yeast fitness was ≤ 0.5. For G9A G10A C31G A65U, the yeast fitness was ≤ 0.5. Work on G9A G25A A40C C46U yielded a yeast fitness of 0.727. For G9A C31U A57C U64A G68A, the yeast fitness was ≤ 0.5. G9A G25C C62U showed a yeast fitness of 0.712. With G9A U13A A15G C27U the yeast fitness was ≤ 0.5. For G9A C27U G56A G67A, the yeast fitness was ≤ 0.5. For G9A G52A G56U, the yeast fitness was ≤ 0.5. For G9A C34G, the yeast fitness was 0.588. G9A C11A A20G A42U G68C A70C gave a yeast fitness of 0.554. With G9A C11U A37G A45C the yeast fitness was 0.603. G9A C30U G44A A65U showed a yeast fitness of 0.578. In the case of G9A A57U A65U, the yeast fitness is reported as 0.532. With G9A C11A G38C G58A C60G the yeast fitness was ≤ 0.5. For G9A C27U A43G, the yeast fitness was 0.588. With G9A G25A C61A the yeast fitness was ≤ 0.5. In the case of G9A C24G A37G U59A G67A, the yeast fitness is reported as ≤ 0.5. Work on G9A C11A C30A A42C yielded a yeast fitness of 0.531. With G9A C31U A70C the yeast fitness was 0.766. With G9A G48C G68C the yeast fitness was 0.603. With G9A G38A the yeast fitness was 0.976. For G9A C34U C49A G52A, the yeast fitness was ≤ 0.5. In the case of G9A C22U U28C G44A G51C G58C, the yeast fitness is reported as ≤ 0.5. In the case of G9A C29A C31A A40C G44A U59A, the yeast fitness is reported as ≤ 0.5. In the case of G9A G17U U35A G52A U59C C66A G67A, the yeast fitness is reported as ≤ 0.5. With G9A G18C G39C A69U the yeast fitness was ≤ 0.5. With G9A G48C U53G the yeast fitness was ≤ 0.5. G9A C49U G68C showed a yeast fitness of 0.657. G9A C49U G68A showed a yeast fitness of 0.668. In the case of G9A G10C C11U U16G G41A G48A A65U, the yeast fitness is reported as ≤ 0.5. With G9A C11U C46G C62U C66U the yeast fitness was ≤ 0.5. With G9A C34G C55U G63A the yeast fitness was ≤ 0.5. For G9A G12C G17A C22G C30U C34G, the yeast fitness was ≤ 0.5. For G9A C66U, the yeast fitness was 0.898. In the case of G9A G25A U35G, the yeast fitness is reported as ≤ 0.5. With G9A G23C G39C the yeast fitness was ≤ 0.5. G9A C46U showed a yeast fitness of 0.943. With G9A C61G the yeast fitness was 0.705. With G9A A43C A57U the yeast fitness was ≤ 0.5. Work on G9A U13A C46U yielded a yeast fitness of 0.708. G9A C11G C55G showed a yeast fitness of 0.562. For G9A G56C, the yeast fitness was 0.563. With G9A G44A C55A A57U the yeast fitness was ≤ 0.5. With G9A C22G U35C C49G G68C the yeast fitness was ≤ 0.5. G9A C29A C34A gave a yeast fitness of 0.576. For G9A C33U G56A G67A, the yeast fitness was ≤ 0.5. G9A C33G A42C C49U C55G gave a yeast fitness of 0.729. With G9A C11G G50C C61G A70C the yeast fitness was ≤ 0.5. For G9A G12C A14C G23A G50C, the yeast fitness was 0.56. For G9A C11G A36U, the yeast fitness was ≤ 0.5. In the case of G9A G12C C31A C33G A45G C66U G68C, the yeast fitness is reported as ≤ 0.5. In the case of G9A C24G C30U A57G, the yeast fitness is reported as ≤ 0.5. With G9A C30G A43C the yeast fitness was ≤ 0.5. For G9A C22A U53A A57G C60A, the yeast fitness was ≤ 0.5. For G9A C22U A37G, the yeast fitness was ≤ 0.5. In the case of G9A G51A A57G, the yeast fitness is reported as ≤ 0.5. In the case of G9A G12C G17A C22G C30U C34G U59G A70U, the yeast fitness is reported as ≤ 0.5. With G9A G10C C11U U16G G41A the yeast fitness was 0.597. Work on G9A C22G A65C yielded a yeast fitness of 0.679. For G9A G12U A14U C27G G39A G67A, the yeast fitness was ≤ 0.5. Variant G9A G12C A14C G50C has a yeast fitness of 0.594. Variant G9A G41A A69C has a yeast fitness of 0.558. In the case of G9A C22U C61U A70C, the yeast fitness is reported as ≤ 0.5. In the case of G9A C24A U59A G67A, the yeast fitness is reported as ≤ 0.5. With G9A C11G C22U A40G A70G the yeast fitness was ≤ 0.5. In the case of G9A G12C U13A G25A C30G, the yeast fitness is reported as ≤ 0.5. With G9A C11A G50C C55A the yeast fitness was ≤ 0.5. Work on G9A C27U A45C yielded a yeast fitness of 0.904. G9A A65G A70G showed a yeast fitness of 0.595. In the case of G9A C55G A65C, the yeast fitness is reported as ≤ 0.5. In the case of G9A C27G C31U C46G G51C, the yeast fitness is reported as 0.594. With G9A G23A C27A the yeast fitness was ≤ 0.5. Work on G9A C30A A45C C49A yielded a yeast fitness of 0.651. For G9A C11G U32G A45G C49U U53A, the yeast fitness was 0.549. G9A C11G U13G G23C C34U U59C C66U gave a yeast fitness of 0.574. G9A G58C U59C showed a yeast fitness of 0.632.

Reference: the RNAGym collection of RNA variant scans (doi:10.1126/science.aae0568)
